{"source": "ChEMBL document CHEMBL3576814", "about": "“N (1)-Fluoroalkyltryptophan Analogues: Synthesis and in vitro Study as Potential Substrates for Indoleamine 2,3-Dioxygenase” (ACS Med Chem Lett, 2015)", "key": {"[1]": {"molecular_target": "Indoleamine 2,3-dioxygenase 1 (Homo sapiens) (UniProt P14902)", "sequence (P14902 whole entry, looked up)": "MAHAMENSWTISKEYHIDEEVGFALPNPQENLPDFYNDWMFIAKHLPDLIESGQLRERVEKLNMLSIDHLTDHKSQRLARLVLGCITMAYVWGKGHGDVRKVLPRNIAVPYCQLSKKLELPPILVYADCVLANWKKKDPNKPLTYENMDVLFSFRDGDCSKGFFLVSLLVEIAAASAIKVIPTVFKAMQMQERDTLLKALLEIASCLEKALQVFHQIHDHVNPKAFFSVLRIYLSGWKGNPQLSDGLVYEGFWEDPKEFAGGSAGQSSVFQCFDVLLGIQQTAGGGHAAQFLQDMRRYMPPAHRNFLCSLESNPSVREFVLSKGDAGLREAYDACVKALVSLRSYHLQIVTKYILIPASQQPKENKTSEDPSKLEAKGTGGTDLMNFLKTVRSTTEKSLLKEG", "experiment": "Activity of recombinant human IDO assessed as retention time treated with 1-FETrp by HPLC analysis", "outline": "(§1)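 rhIDO incubation mixtures analysed by HPLC or UPLC, eluting with CH3CN/10 mM ammonium acetate 10/90 or 5/95 (v/v) at 0.7 mL/min. UV detection uses 221 and 284 nm for substrates and 321 or 360 nm for products. Product peaks are collected for mass spectrometry.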"}, "[2]": {"molecular_target": "Indoleamine 2,3-dioxygenase 1 (Homo sapiens) (UniProt P14902)", "experiment": "Activity of recombinant human IDO assessed as retention time treated with L-Trp by HPLC analysis", "outline": "as §1"}, "[3]": {"molecular_target": "Tryptophan 2,3-dioxygenase (Homo sapiens) (UniProt P48775)", "sequence (P48775 whole entry, looked up)": "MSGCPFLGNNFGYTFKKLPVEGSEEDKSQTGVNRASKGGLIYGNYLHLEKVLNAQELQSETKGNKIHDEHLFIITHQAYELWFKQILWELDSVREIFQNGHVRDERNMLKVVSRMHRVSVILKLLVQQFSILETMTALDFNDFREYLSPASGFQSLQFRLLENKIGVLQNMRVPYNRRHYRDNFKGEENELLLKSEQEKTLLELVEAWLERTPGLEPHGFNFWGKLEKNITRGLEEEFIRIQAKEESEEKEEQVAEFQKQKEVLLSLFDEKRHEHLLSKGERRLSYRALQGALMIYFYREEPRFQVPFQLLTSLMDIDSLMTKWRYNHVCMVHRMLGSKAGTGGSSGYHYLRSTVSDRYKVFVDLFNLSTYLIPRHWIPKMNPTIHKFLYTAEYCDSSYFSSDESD", "experiment": "Activity of 1 uM recombinant human TDO assessed as substrate consumption at 100 uM at 37 degC at pH 7.5 after 1 hr by HPLC with fluorescence detection method", "outline": "(§2)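 Recombinant human TDO (1 or 10 μM enzyme) incubated with substrate at 100 μM, 37 °C, pH 7.5, for 1 h. Perchloric acid is then added and the mixture analysed by HPLC with fluorescence detection. Read-out is percentage of substrate consumed.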"}, "[4]": {"molecular_target": "Tryptophan 2,3-dioxygenase (Homo sapiens) (UniProt P48775)", "experiment": "Activity of 10 uM recombinant human TDO assessed as substrate consumption at 100 uM at 37 degC at pH 7.5 after 1 hr by HPLC with fluorescence detection method", "outline": "as §2"}, "[5]": {"experiment": "Retention time of the compound by HPLC analysis", "format": "physicochemical", "outline": "as §1"}, "[6]": {"molecular_target": "Indoleamine 2,3-dioxygenase 1 (Homo sapiens) (UniProt P14902)", "experiment": "Activity of recombinant human IDO assessed as retention time treated with 1-Me-L-Trp by HPLC analysis", "outline": "as §1"}, "[7]": {"molecular_target": "Indoleamine 2,3-dioxygenase 1 (Homo sapiens) (UniProt P14902)", "experiment": "Activity of recombinant human IDO assessed as retention time treated with 5-HO-L-Trp by HPLC analysis", "outline": "as §1"}}}
{"smiles": "NC(CC(=O)c1ccccc1NCCF)C(=O)O", "note": "(stereo not given)", "values": [{"measurement": "Retention time", "setting": "[1]", "value": 7.9, "unit": "min"}]}
{"smiles": "Nc1ccccc1C(=O)C[C@H](N)C(=O)O", "values": [{"measurement": "Retention time", "setting": "[2]", "value": 4.5, "unit": "min"}]}
{"smiles": "NC(Cc1cn(CCF)c2ccccc12)C(=O)O", "note": "(racemic)", "values": [{"measurement": "Activity", "setting": "[3]", "value": 0, "unit": "%"}, {"measurement": "Activity", "setting": "[4]", "value": 2, "unit": "%"}, {"measurement": "Retention_time", "setting": "[5]", "value": 9.2, "unit": "min"}]}
{"smiles": "NCCc1c[nH]c2ccccc12", "note": "[TRYPTAMINE]", "values": [{"measurement": "Retention_time", "setting": "[5]", "value": 9, "unit": "min"}]}
{"smiles": "CC(N)(Cc1c[nH]c2ccccc12)C(=O)O", "note": "(stereo not given)", "values": [{"measurement": "Retention_time", "setting": "[5]", "value": 7, "unit": "min"}]}
{"smiles": "CC(=O)N[C@@H](Cc1c[nH]c2ccccc12)C(=O)O", "note": "[ACETYLTRYPTOPHAN]", "values": [{"measurement": "Retention_time", "setting": "[5]", "value": 7, "unit": "min"}]}
{"smiles": "Cn1cc(C[C@H](N)C(=O)O)c2ccccc21", "note": "[(L)-1-METHYLTRYPTOPHAN]", "values": [{"measurement": "Activity", "setting": "[3]", "value": 0, "unit": "%"}, {"measurement": "Activity", "setting": "[4]", "value": 3, "unit": "%"}, {"measurement": "Retention_time", "setting": "[5]", "value": 9.4, "unit": "min"}]}
{"smiles": "NC(CC(=O)c1ccccc1N(C=O)CCF)C(=O)O", "note": "(stereo not given)", "values": [{"measurement": "Retention time", "setting": "[1]", "value": 5, "unit": "min"}]}
{"smiles": "CC(N)Cc1c[nH]c2ccccc12", "note": "(stereo not given)", "values": [{"measurement": "Retention_time", "setting": "[5]", "value": 11.1, "unit": "min"}]}
{"smiles": "CN(C=O)c1ccccc1C(=O)C[C@H](N)C(=O)O", "values": [{"measurement": "Retention time", "setting": "[6]", "value": 4.5, "unit": "min"}]}
{"smiles": "N[C@@H](Cc1c[nH]c2ccc(O)cc12)C(=O)O", "note": "[OXITRIPTAN]", "values": [{"measurement": "Activity", "setting": "[3]", "value": 0, "unit": "%"}, {"measurement": "Activity", "setting": "[4]", "value": 14, "unit": "%"}, {"measurement": "Retention_time", "setting": "[5]", "value": 5.1, "unit": "min"}]}
{"smiles": "CNc1ccccc1C(=O)C[C@H](N)C(=O)O", "values": [{"measurement": "Retention time", "setting": "[6]", "value": 7.4, "unit": "min"}]}
{"smiles": "N[C@@H](CC(=O)c1ccccc1NC=O)C(=O)O", "values": [{"measurement": "Retention time", "setting": "[2]", "value": 4.3, "unit": "min"}]}
{"smiles": "N[C@@H](Cc1c[nH]c2ccccc12)C(=O)O", "note": "[TRYPTOPHAN]", "values": [{"measurement": "Activity", "setting": "[3]", "value": 67, "unit": "%"}, {"measurement": "Activity", "setting": "[4]", "value": 100, "unit": "%"}, {"measurement": "Retention_time", "setting": "[5]", "value": 5.4, "unit": "min"}]}
{"smiles": "N[C@@H](Cc1cn(Cc2cn(CCF)nn2)c2ccccc12)C(=O)O", "values": [{"measurement": "Retention_time", "setting": "[5]", "value": 16.4, "unit": "min"}]}
{"smiles": "CC(C)(C)OC(=O)N[C@@H](Cc1c[nH]c2ccccc12)C(=O)O", "values": [{"measurement": "Retention_time", "setting": "[5]", "value": 5.9, "unit": "min"}]}
{"smiles": "Nc1ccc(O)cc1C(=O)C[C@H](N)C(=O)O", "values": [{"measurement": "Retention time", "setting": "[7]", "value": 3.9, "unit": "min"}]}
